Experimental data: ChEMBL document CHEMBL5376013, “Design, synthesis and biological evaluation of novel morpholinopyrimidine-5-carbonitrile derivatives as dual PI3K/mTOR inhibitors” (RSC Med Chem, 2024)

How the values were obtained:
Assay type in all cases: functional
Conditions in all cases: read-out: GI
[1] = test system: OVCAR-5; assay: Antitumor activity against human OVCAR-5 cells assessed as growth inhibition at 10 uM relative to control
How it was run: (§1)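 After drug addition, plates were incubated 48 h at 37 °C under 5% CO2. Adherent cells were fixed with cold TCA (10% final, 60 min, 4 °C) and suspension cells with 16% final TCA. Staining used 0.4% SRB in 1% acetic acid, solubilized in 10 mM trizma, read at A515. Percent growth was calculated from time-zero, control and treated absorbances.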

[2] = test system: TK-10; assay: Antitumor activity against human TK-10 cells assessed as growth inhibition at 10 uM relative to control
How it was run: (§2)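 Drug exposure 48 h at 37 °C, 5% CO2. Adherent cells fixed with cold TCA (10% final), suspension cells with TCA (16% final). Stained with 0.4% SRB in 1% acetic acid, dissolved in 10 mM Tris, A515. Growth relative to time-zero and untreated control.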

[3] = test system: SK-MEL-28; assay: Antitumor activity against human SK-MEL-28 cells assessed as growth inhibition at 10 uM relative to control; how it was run: as §2
[4] = test system: MCF7; assay: Antitumor activity against human MCF7 cells assessed as growth inhibition at 10 uM relative to control; how it was run: as §1
[5] = test system: HCT-15; assay: Antitumor activity against human HCT-15 cells assessed as growth inhibition at 10 uM relative to control; how it was run: as §1
[6] = test system: A549; assay: Antitumor activity against human A549 cells assessed as growth inhibition at 10 uM relative to control; how it was run: as §1
[7] = test system: SF-539; assay: Antitumor activity against human SF-539 cells assessed as growth inhibition at 10 uM relative to control; how it was run: as §1
[8] = test system: HT-29; assay: Antitumor activity against human HT-29 cells assessed as growth inhibition at 10 uM relative to control; how it was run: as §1
[9] = test system: NCI-H460; assay: Antitumor activity against human NCI-H460 cells assessed as growth inhibition at 10 uM relative to control; how it was run: as §1
[10] = test system: ACHN; assay: Antitumor activity against human ACHN cells assessed as growth inhibition at 10 uM relative to control; how it was run: as §1
[11] = test system: OVCAR-8; assay: Antitumor activity against human OVCAR-8 cells assessed as growth inhibition at 10 uM relative to control; how it was run: as §1
[12] = test system: NCI-H226; assay: Antitumor activity against human NCI-H226 cells assessed as growth inhibition at 10 uM relative to control; how it was run: as §1
[13] = test system: 786-0; assay: Antitumor activity against human 786-0 cells assessed as growth inhibition at 10 uM relative to control; how it was run: as §1
[14] = test system: UACC-62; assay: Antitumor activity against human UACC-62 cells assessed as growth inhibition at 10 uM relative to control; how it was run: as §2
[15] = test system: CCRF-CEM; assay: Antitumor activity against human CCRF-CEM cells assessed as growth inhibition at 10 uM relative to control; how it was run: as §1
[16] = test system: CAKI-1; assay: Antitumor activity against human CAKI-1 cells assessed as growth inhibition at 10 uM relative to control; how it was run: as §1
[17] = test system: K562; assay: Antitumor activity against human K562 cells assessed as growth inhibition at 10 uM relative to control; how it was run: as §1
[18] = test system: HL-60; assay: Antitumor activity against human HL-60 cells assessed as growth inhibition at 10 uM relative to control; how it was run: as §1
[19] = test system: MOLT-4; assay: Antitumor activity against human MOLT-4 cells assessed as growth inhibition at 10 uM relative to control; how it was run: as §1
[20] = test system: LOX IMVI; assay: Antitumor activity against human LOX IMVI cells assessed as growth inhibition at 10 uM relative to control; how it was run: as §1
[21] = test system: SF-268; assay: Antitumor activity against human SF-268 cells assessed as growth inhibition at 10 uM relative to control; how it was run: as §1
[22] = test system: NCI-H522; assay: Antitumor activity against human NCI-H522 cells assessed as growth inhibition at 10 uM relative to control; how it was run: as §1
[23] = test system: U-251; assay: Antitumor activity against human U-251 cells assessed as growth inhibition at 10 uM relative to control; how it was run: as §2
[24] = test system: SN12C; assay: Antitumor activity against human SN12C cells assessed as growth inhibition at 10 uM relative to control; how it was run: as §2
[25] = test system: HCC 2998; assay: Antitumor activity against human HCC 2998 cells assessed as growth inhibition at 10 uM relative to control; how it was run: as §1
[26] = test system: RXF 393; assay: Antitumor activity against human RXF 393 cells assessed as growth inhibition at 10 uM relative to control; how it was run: as §1
[27] = test system: COLO 205; assay: Antitumor activity against human COLO 205 cells assessed as growth inhibition at 10 uM relative to control; how it was run: as §1
[28] = test system: NCI/ADR-RES; assay: Antitumor activity against human NCI-ADR-RES cells assessed as growth inhibition at 10 uM relative to control; how it was run: as §1
[29] = test system: DU-145; assay: Antitumor activity against human DU-145 cells assessed as growth inhibition at 10 uM relative to control; how it was run: as §1
[30] = test system: SR; assay: Antitumor activity against human SR cells assessed as growth inhibition at 10 uM relative to control; how it was run: as §2
[31] = test system: SNB-19; assay: Antitumor activity against human SNB-19 cells assessed as growth inhibition at 10 uM relative to control; how it was run: as §2
[32] = test system: NCI-H322M; assay: Antitumor activity against human NCI-H322M cells assessed as growth inhibition at 10 uM relative to control; how it was run: as §1
[33] = test system: MDA-MB-231; assay: Antitumor activity against human MDA-MB-231 cells assessed as growth inhibition at 10 uM relative to control; how it was run: as §1
[34] = test system: T47D; assay: Antitumor activity against human T47D cells assessed as growth inhibition at 10 uM relative to control; how it was run: as §2
[35] = test system: Hs-578T; assay: Antitumor activity against human Hs-578T cells assessed as growth inhibition at 10 uM relative to control; how it was run: as §1
[36] = test system: BT-549; assay: Antitumor activity against human BT-549 cells assessed as growth inhibition at 10 uM relative to control; how it was run: as §1
[37] = test system: IGROV-1; assay: Antitumor activity against human IGROV-1 cells assessed as growth inhibition at 10 uM relative to control; how it was run: as §1
[38] = test system: SK-MEL-5; assay: Antitumor activity against human SK-MEL-5 cells assessed as growth inhibition at 10 uM relative to control; how it was run: as §2
[39] = test system: SK-OV-3; assay: Antitumor activity against human SK-OV-3 cells assessed as growth inhibition at 10 uM relative to control; how it was run: as §2
[40] = test system: SK-MEL-2; assay: Antitumor activity against human SK-MEL-2 cells assessed as growth inhibition at 10 uM relative to control; how it was run: as §1
[41] = test system: NCI-H23; assay: Antitumor activity against human NCI-H23 cells assessed as growth inhibition at 10 uM relative to control; how it was run: as §1
[42] = test system: A498; assay: Antitumor activity against human A498 cells assessed as growth inhibition at 10 uM relative to control; how it was run: as §1
[43] = test system: EKVX; assay: Antitumor activity against human EKVX cells assessed as growth inhibition at 10 uM relative to control; how it was run: as §1
[44] = test system: PC-3; assay: Antitumor activity against human PC-3 cells assessed as growth inhibition at 10 uM relative to control; how it was run: as §1
[45] = test system: UO-31; assay: Antitumor activity against human UO-31 cells assessed as growth inhibition at 10 uM relative to control; how it was run: as §2
[46] = test system: MDA-MB-435; assay: Antitumor activity against human MDA-MB-435 cells assessed as growth inhibition at 10 uM relative to control; how it was run: as §1

Q: How did the inhibition of growth at 10 µM [1] turn out when `N#Cc1c(-c2ccc(Cl)cc2)nc(NN2C(=O)CCC2=O)nc1N1CCOCC1` was run?
A: < 1%

Q: What about the inhibition of growth at 10 µM [2] of the same molecule?
A: < 1%

Q: And the inhibition of growth at 10 µM [3]?
A: < 1%

Q: What about the inhibition of growth at 10 µM [4] of the same molecule?
A: 1%

Q: And the inhibition of growth at 10 µM [5]?
A: < 1%

Q: And the inhibition of growth at 10 µM [6]?
A: < 1%

Q: And the inhibition of growth at 10 µM [7]?
A: < 1%

Q: And the inhibition of growth at 10 µM [8]?
A: < 1%

Q: And the inhibition of growth at 10 µM [9]?
A: < 1%

Q: And the inhibition of growth at 10 µM [10]?
A: < 1%

Q: And the inhibition of growth at 10 µM [11]?
A: < 1%

Q: What about the inhibition of growth at 10 µM [12] of the same molecule?
A: < 1%

Q: What about the inhibition of growth at 10 µM [13] of the same molecule?
A: < 1%

Q: What about the inhibition of growth at 10 µM [14] of the same molecule?
A: < 1%

Q: What about the inhibition of growth at 10 µM [15] of the same molecule?
A: < 1%

Q: What about the inhibition of growth at 10 µM [16] of the same molecule?
A: < 1%

Q: And the inhibition of growth at 10 µM [17]?
A: < 1%

Q: And the inhibition of growth at 10 µM [18]?
A: < 1%

Q: And the inhibition of growth at 10 µM [19]?
A: < 1%

Q: What about the inhibition of growth at 10 µM [20] of the same molecule?
A: < 1%

Q: What about the inhibition of growth at 10 µM [21] of the same molecule?
A: < 1%

Q: What about the inhibition of growth at 10 µM [22] of the same molecule?
A: 16%

Q: What about the inhibition of growth at 10 µM [23] of the same molecule?
A: < 1%

Q: What about the inhibition of growth at 10 µM [24] of the same molecule?
A: < 1%

Q: And the inhibition of growth at 10 µM [25]?
A: < 1%

Q: What about the inhibition of growth at 10 µM [26] of the same molecule?
A: < 1%

Q: And the inhibition of growth at 10 µM [27]?
A: < 1%

Q: And the inhibition of growth at 10 µM [28]?
A: < 1%

Q: What about the inhibition of growth at 10 µM [29] of the same molecule?
A: < 1%

Q: What about the inhibition of growth at 10 µM [30] of the same molecule?
A: < 1%

Q: And the inhibition of growth at 10 µM [31]?
A: < 1%

Q: What about the inhibition of growth at 10 µM [32] of the same molecule?
A: < 1%

Q: What about the inhibition of growth at 10 µM [33] of the same molecule?
A: < 1%

Q: And the inhibition of growth at 10 µM [34]?
A: < 1%

Q: What about the inhibition of growth at 10 µM [35] of the same molecule?
A: < 1%

Q: What about the inhibition of growth at 10 µM [36] of the same molecule?
A: < 1%

Q: What about the inhibition of growth at 10 µM [37] of the same molecule?
A: < 1%

Q: And the inhibition of growth at 10 µM [38]?
A: < 1%

Q: What about the inhibition of growth at 10 µM [39] of the same molecule?
A: < 1%

Q: What about the inhibition of growth at 10 µM [40] of the same molecule?
A: < 1%

Q: And the inhibition of growth at 10 µM [41]?
A: < 1%

Q: What about the inhibition of growth at 10 µM [42] of the same molecule?
A: < 1%

Q: And the inhibition of growth at 10 µM [43]?
A: < 1%

Q: And the inhibition of growth at 10 µM [44]?
A: < 1%

Q: What about the inhibition of growth at 10 µM [45] of the same molecule?
A: 12.5%

Q: And the inhibition of growth at 10 µM [46]?
A: < 1%
